Measured values reported in ChEMBL document CHEMBL2390917, “Synthesis and biological evaluation of 2-(5-methyl-4-phenyl-2-oxopyrrolidin-1-yl)-acetamide stereoisomers as novel positive allosteric modulators of sigma-1 receptor” (Bioorg Med Chem, 2013).
The source made the active and inactive calls. The rule behind the calls is not given here.

Legend:
[1] = biological target: 5-hydroxytryptamine receptor 1A (Homo sapiens) (UniProt P08908); assay: Binding affinity to human 5-HT1A receptor at 10 uM by radioligand displacement assay relative to control
Sequence of 5-hydroxytryptamine receptor 1A (Homo sapiens) (P08908 whole entry): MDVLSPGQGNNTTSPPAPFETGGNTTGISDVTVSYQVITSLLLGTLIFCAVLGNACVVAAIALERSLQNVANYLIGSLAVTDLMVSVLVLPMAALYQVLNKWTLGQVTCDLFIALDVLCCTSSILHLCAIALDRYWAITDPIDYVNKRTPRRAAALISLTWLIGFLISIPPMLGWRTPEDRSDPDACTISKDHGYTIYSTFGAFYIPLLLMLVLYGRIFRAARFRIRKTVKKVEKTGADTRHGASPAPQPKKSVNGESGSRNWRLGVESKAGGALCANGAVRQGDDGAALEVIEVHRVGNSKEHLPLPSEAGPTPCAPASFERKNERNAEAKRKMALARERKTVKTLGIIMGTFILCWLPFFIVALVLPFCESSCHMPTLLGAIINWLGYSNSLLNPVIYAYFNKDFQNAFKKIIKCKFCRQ

[2] = biological target: 5-hydroxytryptamine receptor 2C (Homo sapiens) (UniProt P28335); assay: Binding affinity to human 5-HT2C receptor at 10 uM by radioligand displacement assay relative to control
[3] = biological target: Muscarinic acetylcholine receptor M4 (Homo sapiens) (UniProt P08173); assay: Binding affinity to human muscarinic M4 receptor at 10 uM by radioligand displacement assay relative to control
Sequence of Muscarinic acetylcholine receptor M4 (Homo sapiens) (P08173 whole entry): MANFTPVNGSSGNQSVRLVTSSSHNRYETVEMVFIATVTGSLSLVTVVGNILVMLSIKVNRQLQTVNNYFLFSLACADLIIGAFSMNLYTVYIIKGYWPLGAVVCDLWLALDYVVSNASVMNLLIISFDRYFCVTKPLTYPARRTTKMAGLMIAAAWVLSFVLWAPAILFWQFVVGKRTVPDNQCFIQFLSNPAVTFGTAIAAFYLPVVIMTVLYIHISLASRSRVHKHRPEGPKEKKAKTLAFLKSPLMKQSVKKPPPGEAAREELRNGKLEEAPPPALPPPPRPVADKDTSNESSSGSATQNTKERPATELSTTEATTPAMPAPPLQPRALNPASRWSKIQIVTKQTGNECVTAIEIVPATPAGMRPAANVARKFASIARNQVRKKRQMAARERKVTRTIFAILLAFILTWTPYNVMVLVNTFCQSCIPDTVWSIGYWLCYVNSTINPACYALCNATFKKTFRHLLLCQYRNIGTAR

[4] = biological target: Adenosine receptor A1 (Homo sapiens) (UniProt P30542); assay: Binding affinity to human adenosine A1 receptor at 10 uM by radioligand displacement assay relative to control
Sequence of Adenosine receptor A1 (Homo sapiens) (P30542 whole entry): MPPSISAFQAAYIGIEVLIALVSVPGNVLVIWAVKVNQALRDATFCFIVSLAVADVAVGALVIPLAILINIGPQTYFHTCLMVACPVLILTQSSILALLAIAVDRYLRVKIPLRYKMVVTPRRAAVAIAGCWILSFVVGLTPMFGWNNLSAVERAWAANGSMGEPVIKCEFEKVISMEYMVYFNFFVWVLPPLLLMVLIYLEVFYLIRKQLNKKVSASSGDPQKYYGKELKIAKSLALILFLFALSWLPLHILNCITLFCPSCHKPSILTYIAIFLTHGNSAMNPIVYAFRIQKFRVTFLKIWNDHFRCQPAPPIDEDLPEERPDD

[5] = biological target: Melatonin receptor type 1A (Homo sapiens) (UniProt P48039); assay: Binding affinity to human ML1A receptor at 10 uM by radioligand displacement assay relative to control
Sequence of Melatonin receptor type 1A (Homo sapiens) (P48039 whole entry): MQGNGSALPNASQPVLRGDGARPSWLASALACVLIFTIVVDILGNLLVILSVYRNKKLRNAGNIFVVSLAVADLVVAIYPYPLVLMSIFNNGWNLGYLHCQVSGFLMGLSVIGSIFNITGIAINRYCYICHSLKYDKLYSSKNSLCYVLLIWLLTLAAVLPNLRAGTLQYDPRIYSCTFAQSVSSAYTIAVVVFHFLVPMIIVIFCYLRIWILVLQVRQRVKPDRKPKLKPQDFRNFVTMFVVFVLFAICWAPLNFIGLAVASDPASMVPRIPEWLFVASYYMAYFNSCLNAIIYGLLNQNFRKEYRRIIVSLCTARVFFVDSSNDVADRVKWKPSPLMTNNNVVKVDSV

[6] = biological target: Endothelin-1 receptor (Homo sapiens) (UniProt P25101); assay: Binding affinity to human ETA receptor at 10 uM by radioligand displacement assay relative to control
Sequence of Endothelin-1 receptor (Homo sapiens) (P25101 whole entry): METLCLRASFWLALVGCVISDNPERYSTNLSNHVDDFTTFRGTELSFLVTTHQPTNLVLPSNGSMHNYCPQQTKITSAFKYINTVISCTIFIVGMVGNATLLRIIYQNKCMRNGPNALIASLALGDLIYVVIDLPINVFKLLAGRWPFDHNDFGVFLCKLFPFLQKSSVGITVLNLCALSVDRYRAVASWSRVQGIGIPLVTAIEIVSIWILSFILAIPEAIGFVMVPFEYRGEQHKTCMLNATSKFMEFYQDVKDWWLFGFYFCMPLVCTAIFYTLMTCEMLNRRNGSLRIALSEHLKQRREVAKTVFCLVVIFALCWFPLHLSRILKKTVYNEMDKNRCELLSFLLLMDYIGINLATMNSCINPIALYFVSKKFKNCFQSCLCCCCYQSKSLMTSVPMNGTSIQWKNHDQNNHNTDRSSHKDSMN

[7] = biological target: D(3) dopamine receptor (Homo sapiens) (UniProt P35462); assay: Binding affinity to human dopamine D3 receptor at 10 uM by radioligand displacement assay relative to control
Mus musculus [8] = assay: Toxicity in ICR mouse assessed as effect on locomotor activity measured moved distance per 4 mins at 100 mg/kg, ip after 240 mins by open field test (reference value: 398 70 cm); type: organism-based; parameters: dose 100 mg/kg, route intraperitoneal; details: in vivo
Homo sapiens [9] = organism: Homo sapiens; assay: Binding affinity to sodium channel site 2 (unknown origin) at 10 uM by radioligand displacement assay relative to control
Homo sapiens [10] = organism: Homo sapiens; assay: Binding affinity to PCP receptor (unknown origin) at 10 uM by radioligand displacement assay relative to control
Mus musculus [11] = assay: Antiamnesic activity in ICR mouse scopolamine-induced memory impairment model assessed as increase in retention latency at 10 mg/kg, ip administered 60 mins prior to scopolamine challenge measured after 40 mins by passive avoidance test relative to scopolamine-treated control; type: functional; details: route intraperitoneal
[12] = biological target: Galanin receptor type 2 (Homo sapiens) (UniProt O43603); assay: Binding affinity to human GAL2 receptor at 10 uM by radioligand displacement assay relative to control
Sequence of Galanin receptor type 2 (Homo sapiens) (O43603 whole entry): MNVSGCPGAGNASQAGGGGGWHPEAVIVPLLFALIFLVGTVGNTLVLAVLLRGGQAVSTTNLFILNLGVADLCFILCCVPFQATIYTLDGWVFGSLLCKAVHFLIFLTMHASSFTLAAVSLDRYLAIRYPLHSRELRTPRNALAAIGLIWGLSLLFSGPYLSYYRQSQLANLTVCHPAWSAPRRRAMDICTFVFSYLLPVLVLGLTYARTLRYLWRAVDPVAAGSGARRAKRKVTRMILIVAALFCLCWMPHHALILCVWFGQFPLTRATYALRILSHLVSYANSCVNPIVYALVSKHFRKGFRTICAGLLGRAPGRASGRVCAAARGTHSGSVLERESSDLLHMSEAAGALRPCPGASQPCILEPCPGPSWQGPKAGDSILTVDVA

[13] = biological target: Mu-type opioid receptor (Homo sapiens) (UniProt P35372); assay: Binding affinity to mu opioid receptor (unknown origin) at 10 uM by radioligand displacement assay relative to control
Sequence of Mu-type opioid receptor (Homo sapiens) (P35372 whole entry): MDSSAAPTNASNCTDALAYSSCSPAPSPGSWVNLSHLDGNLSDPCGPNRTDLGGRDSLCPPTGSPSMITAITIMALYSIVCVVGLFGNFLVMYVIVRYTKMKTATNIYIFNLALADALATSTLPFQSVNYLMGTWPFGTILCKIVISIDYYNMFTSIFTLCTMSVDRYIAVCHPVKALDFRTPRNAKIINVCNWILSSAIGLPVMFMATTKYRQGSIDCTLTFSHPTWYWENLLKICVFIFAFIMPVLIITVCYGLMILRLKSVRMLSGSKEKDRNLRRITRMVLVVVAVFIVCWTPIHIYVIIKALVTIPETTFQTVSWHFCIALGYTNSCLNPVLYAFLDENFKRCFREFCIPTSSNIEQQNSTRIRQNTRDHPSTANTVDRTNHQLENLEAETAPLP

Mus musculus [14] = assay: Cognitive enhancing effect in ip dosed ICR mouse assessed as increase in retention latency administered 60 mins prior to testing measured after 24 hrs by passive avoidance test; type: functional, organism-based
[15] = biological target: Galanin receptor type 1 (Homo sapiens) (UniProt P47211); assay: Binding affinity to human GAL1 receptor at 10 uM by radioligand displacement assay relative to control
Sequence of Galanin receptor type 1 (Homo sapiens) (P47211 whole entry): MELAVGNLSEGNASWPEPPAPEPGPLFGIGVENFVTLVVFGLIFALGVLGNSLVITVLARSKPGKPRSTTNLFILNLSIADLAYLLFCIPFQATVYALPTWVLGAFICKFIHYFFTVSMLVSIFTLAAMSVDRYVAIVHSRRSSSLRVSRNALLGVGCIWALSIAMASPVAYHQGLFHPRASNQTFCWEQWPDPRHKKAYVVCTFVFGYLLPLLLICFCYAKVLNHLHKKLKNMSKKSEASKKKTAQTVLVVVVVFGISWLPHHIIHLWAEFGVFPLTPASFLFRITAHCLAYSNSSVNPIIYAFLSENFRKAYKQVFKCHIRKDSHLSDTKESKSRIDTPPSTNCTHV

Mus musculus [16] = assay: Toxicity in ICR mouse assessed as effect on locomotor activity measured moved distance per 4 mins at 100 mg/kg, ip after 60 mins by open field test (reference value: 623 136 cm); type: organism-based; parameters: dose 100 mg/kg, route intraperitoneal; details: in vivo
Mus musculus [17] = assay: Toxicity in ip dosed ICR mouse assessed as effect on motor coordination measured within 120 secs by rotarod test; type: organism-based; details: in vivo, 2 min
Mus musculus [18] = assay: Toxicity in ip dosed ICR mouse assessed as effect on motor performance measured within 30 secs by chimney test; type: organism-based; details: in vivo, 0.5 min
[19] = biological target: D(4) dopamine receptor (Homo sapiens) (UniProt P21917); assay: Binding affinity to human dopamine D4.4 receptor at 10 uM by radioligand displacement assay relative to control
[20] = biological target: Sigma non-opioid intracellular receptor 1 (Rattus norvegicus) (UniProt Q9R0C9); assay: Positive allosteric modulation of Wistar rat sigma 1 receptor assessed as increase in electrically-stimulated vas deferens contraction at 10 uM after 10 mins
Sequence of Sigma non-opioid intracellular receptor 1 (Rattus norvegicus) (Q9R0C9 whole entry): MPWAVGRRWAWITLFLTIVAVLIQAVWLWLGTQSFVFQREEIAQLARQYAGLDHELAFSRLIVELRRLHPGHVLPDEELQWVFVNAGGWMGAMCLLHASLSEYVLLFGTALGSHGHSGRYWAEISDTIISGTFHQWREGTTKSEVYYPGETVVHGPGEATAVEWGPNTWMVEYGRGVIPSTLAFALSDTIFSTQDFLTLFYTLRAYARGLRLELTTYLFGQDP
How it was run: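 Isolated rat vas deferens, proximal ~15 mm segments, in K-H buffer at 32 °C gassed […], with 1.0 g passive tension and a 60 min adaptation. Field-stimulated at 0.1 Hz, 1 ms, 50 V. Cumulative PRE-084 (1–100 µM) was given, then washout and a 30 min rest. Test compound 10 µM was added for 10 min before cumulative PRE-084. Response is % increase over baseline amplitude; n=6, mean ± SEM, paired t-test.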

Mus musculus [21] = assay: Toxicity in ICR mouse assessed as effect on locomotor activity measured moved distance per 4 mins at 10 mg/kg, ip after 180 mins by open field test (reference value: 436 125 cm); type: organism-based; parameters: dose 10 mg/kg, route intraperitoneal; details: in vivo
Mus musculus [22] = assay: Toxicity in ICR mouse assessed as effect on locomotor activity measured moved distance per 4 mins at 1 mg/kg, ip after 60 mins by open field test (reference value: 623 136 cm); type: organism-based; parameters: dose 1 mg/kg, route intraperitoneal; details: in vivo
[23] = biological target: Gastrin/cholecystokinin type B receptor (Homo sapiens) (UniProt P32239); assay: Binding affinity to human CCK2 receptor at 10 uM by radioligand displacement assay relative to control
Sequence of Gastrin/cholecystokinin type B receptor (Homo sapiens) (P32239 whole entry): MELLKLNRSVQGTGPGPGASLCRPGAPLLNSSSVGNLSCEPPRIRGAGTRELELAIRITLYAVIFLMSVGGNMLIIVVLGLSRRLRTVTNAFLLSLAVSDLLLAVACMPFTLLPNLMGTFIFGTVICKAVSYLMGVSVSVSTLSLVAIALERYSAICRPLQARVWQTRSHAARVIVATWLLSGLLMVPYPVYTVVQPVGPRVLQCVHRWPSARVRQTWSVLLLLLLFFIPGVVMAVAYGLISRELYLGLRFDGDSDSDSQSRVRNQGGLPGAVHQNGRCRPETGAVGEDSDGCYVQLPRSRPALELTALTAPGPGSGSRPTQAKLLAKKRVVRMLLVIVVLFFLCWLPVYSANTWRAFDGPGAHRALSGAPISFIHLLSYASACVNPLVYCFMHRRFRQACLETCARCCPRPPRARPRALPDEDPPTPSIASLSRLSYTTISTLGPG

[24] = biological target: B2 bradykinin receptor (Homo sapiens) (UniProt P30411); assay: Binding affinity to human bradykinin B2 receptor at 10 uM by radioligand displacement assay relative to control
Mus musculus [25] = assay: Toxicity in ICR mouse assessed as effect on locomotor activity measured moved distance per 4 mins at 1 mg/kg, ip after 30 mins by open field test (reference value: 1124 121 cm); type: organism-based; parameters: dose 1 mg/kg, route intraperitoneal; details: in vivo
[26] = biological target: Neuromedin-K receptor (Homo sapiens) (UniProt P29371); assay: Binding affinity to human NK3 receptor at 10 uM by radioligand displacement assay relative to control
Mus musculus [27] = assay: Antiamnesic activity in ICR mouse scopolamine-induced memory impairment model assessed as increase in retention latency at 5 mg/kg, ip administered 60 mins prior to scopolamine challenge measured after 40 mins by passive avoidance test relative to scopolamine-treated control; type: functional; details: route intraperitoneal
[28] = biological target: Sigma non-opioid intracellular receptor 1 (Homo sapiens, UniProt Q99720); assay: Binding affinity to sigma 1 receptor (unknown origin) at 10 uM by radioligand displacement assay
Sequence of Sigma non-opioid intracellular receptor 1 (Q99720 whole entry): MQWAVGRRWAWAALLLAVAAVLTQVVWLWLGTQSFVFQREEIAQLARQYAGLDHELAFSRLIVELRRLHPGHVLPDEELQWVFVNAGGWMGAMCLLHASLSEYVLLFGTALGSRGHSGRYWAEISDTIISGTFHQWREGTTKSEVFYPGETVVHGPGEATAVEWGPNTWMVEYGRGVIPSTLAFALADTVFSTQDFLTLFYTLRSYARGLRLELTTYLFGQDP

Homo sapiens [29] = organism: Homo sapiens; assay: Binding affinity to P2X receptor (unknown origin) at 10 uM by radioligand displacement assay relative to control
[30] = biological target: Substance-K receptor (Homo sapiens) (UniProt P21452); assay: Binding affinity to human NK2 receptor at 10 uM by radioligand displacement assay relative to control
[31] = biological target: Vasopressin V1a receptor (Homo sapiens) (UniProt P37288); assay: Binding affinity to human vasopressin V1a receptor at 10 uM by radioligand displacement assay relative to control
Sequence of Vasopressin V1a receptor (Homo sapiens) (P37288 whole entry, looked up): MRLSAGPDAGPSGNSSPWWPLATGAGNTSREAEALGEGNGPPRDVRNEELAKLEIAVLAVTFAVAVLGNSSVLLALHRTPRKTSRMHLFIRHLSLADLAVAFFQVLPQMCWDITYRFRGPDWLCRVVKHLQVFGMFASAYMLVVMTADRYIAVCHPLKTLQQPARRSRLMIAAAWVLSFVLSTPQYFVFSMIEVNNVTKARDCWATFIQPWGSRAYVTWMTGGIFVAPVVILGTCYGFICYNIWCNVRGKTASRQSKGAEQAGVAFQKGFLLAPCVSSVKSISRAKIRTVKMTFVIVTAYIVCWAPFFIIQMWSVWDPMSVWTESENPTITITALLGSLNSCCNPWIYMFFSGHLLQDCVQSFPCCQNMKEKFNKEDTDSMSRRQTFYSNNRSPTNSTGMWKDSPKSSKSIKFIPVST

Mus musculus [32] = assay: Toxicity in ICR mouse assessed as effect on locomotor activity measured moved distance per 4 mins at 100 mg/kg, ip after 30 mins by open field test (reference value: 1124 121 cm); type: organism-based; parameters: dose 100 mg/kg, route intraperitoneal; details: in vivo
[33] = biological target: Kappa-type opioid receptor (Homo sapiens) (UniProt P41145); assay: Binding affinity to kappa opioid receptor (unknown origin) at 10 uM by radioligand displacement assay relative to control
Sequence of Kappa-type opioid receptor (Homo sapiens) (P41145 whole entry): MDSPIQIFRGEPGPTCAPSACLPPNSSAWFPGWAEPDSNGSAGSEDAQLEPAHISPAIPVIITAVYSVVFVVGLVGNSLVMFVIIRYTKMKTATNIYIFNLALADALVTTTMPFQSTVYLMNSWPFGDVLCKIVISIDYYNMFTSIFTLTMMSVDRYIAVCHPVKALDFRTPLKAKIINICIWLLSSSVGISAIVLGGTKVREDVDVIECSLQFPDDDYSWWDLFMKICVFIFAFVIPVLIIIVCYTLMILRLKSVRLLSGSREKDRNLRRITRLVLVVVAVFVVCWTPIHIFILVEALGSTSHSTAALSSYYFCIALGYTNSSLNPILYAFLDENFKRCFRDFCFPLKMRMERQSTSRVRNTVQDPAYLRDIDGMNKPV

[34] = biological target: Adrenergic receptor alpha-1 (Homo sapiens) (UniProt P35348+P25100+P35368); assay: Binding affinity to adrenergic alpha1 receptor (unknown origin) at 10 uM by radioligand displacement assay relative to control

Work on `C[C@H]1[C@@H](c2ccccc2)CC(=O)N1CC(N)=O` yielded an inhibition [1] of -4%, an inhibition [2] of -2% and an inhibition [3] of -3%. The inhibition [4] was 2%, the inhibition [5] was -6% and the inhibition [6] was -2%. The inhibition [7] was 7%, the Activity (Mus musculus [8]) was 458 cm and the inhibition (Homo sapiens [9]) was 5%. It also gave an inhibition (Homo sapiens [10]) of 6%, an Activity (Mus musculus [11]) of 209% and an inhibition [12] of -4%. For the same compound, the inhibition [13] was -7%, the Activity (Mus musculus [14]) was “Dose-dependent effect” and the inhibition [15] was -2%. For the same compound, the Activity (Mus musculus [16]) was 648 cm, the ED50 (Mus musculus [17]) was 453 mg/kg and the ED50 (Mus musculus [18]) was 349 mg/kg. The inhibition [19] was -3%, the Activity [20] was “inactive” and the Activity (Mus musculus [21]) was 406 cm. For the same compound, the Activity (Mus musculus [22]) was 871 cm, the inhibition [23] was 8% and the inhibition [24] was 3%. For the same compound, the Activity (Mus musculus [25]) was 1402 cm, the inhibition [26] was -7% and the Activity (Mus musculus [27]) was 237%. For the same compound, the Activity [28] was “inactive”, the inhibition (Homo sapiens [29]) was 6% and the inhibition [30] was -3%. It also gave an inhibition [31] of 2%, an Activity (Mus musculus [32]) of 1076 cm and an inhibition [33] of -5%. The inhibition [34] was -5%.
